EBI2 block = EBI2 (human) antagonism. EBI2 beta-arrestin recruitment, luminescence, 7a,25-OHC stimulated. AID 651636. inhibition, % at 5 µM. P32249. 360,000 tested, 0.81% active; in the data active = inhibition above about 38%;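 also: enzyme fragment complementation signal reports receptor beta-arrestin coupling in cells; 0% = agonist plus DMSO wells and 100% = wells without agonist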
Target sequence (P32249 whole entry, looked up, the tested form may be a part): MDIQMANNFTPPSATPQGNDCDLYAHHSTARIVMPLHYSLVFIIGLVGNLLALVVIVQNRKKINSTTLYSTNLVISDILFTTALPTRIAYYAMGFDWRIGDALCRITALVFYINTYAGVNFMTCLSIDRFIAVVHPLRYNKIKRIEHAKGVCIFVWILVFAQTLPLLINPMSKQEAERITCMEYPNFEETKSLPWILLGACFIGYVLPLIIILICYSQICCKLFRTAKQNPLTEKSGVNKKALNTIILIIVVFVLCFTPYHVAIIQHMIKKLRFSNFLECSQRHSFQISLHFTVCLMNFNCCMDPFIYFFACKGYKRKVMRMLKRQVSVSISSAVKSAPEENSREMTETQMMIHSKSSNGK
MPTP block = blocks calcium-induced mitochondrial swelling; isolated mouse mitochondria, Ca2+ swelling absorbance, 30 min; inhibition, % at 10 µM; 360,000 tested, 1.4% active; AID 602449;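 active = inhibition of 50% or more, scaled per plate between neutral and stimulator controls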;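 also: 0% = DMSO wells given calcium and 100% = 1 mM EGTA wells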
SENP1 FRET inh = inhibitors of human SENP1 SUMO protease catalytic domain | 360,000 tested, 0.21% active | Q9P0U3 | AID 624204 | recombinant SENP1 catalytic domain, CyPet-SUMO1-YPet FRET cleavage | inhibition, % at 10 µM;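 active = inhibition at least 30% at 10 µM, raw YFP signal under a set limit, fluorescence ratio 0.5 to 1.5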;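 also: 0% = enzyme with DMSO and 100% = no enzyme wells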
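Controls: no-enzyme wells low, DMSO-plus-enzyme wells high control. Test system: human recombinant His6-tagged SENP1 catalytic domain enzyme. Reagent: SFCypet-SUMO1-SFYpet FRET protein substrate, 25 nM final. Doses: one dose per compound, 10 µM, 0.5% DMSO. Detection: FRET, CFP and YFP emission. Timing: 50 min reaction at room temperature.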
NR3A LBD binder = modulators (binders) of human NR3A ligand-binding domain; NR3A LBD differential scanning fluorimetry, Tm shift; 0% = protein alone, 100% = glycine-bound protein; 340,000 tested, 2.5% active; Tm shift relative to glycine control, % at 25 µM; AID 1259313;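 active = melting temperature shift of at least 10% of the positive control shift, at one fixed dose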
Rh123 counter = membrane potential counter-screen of mitochondrial pore inhibitors; shares compounds with MPTP block; isolated mitochondria, Rhodamine 123 fluorescence; inhibition, % at 10 µM; 5,000 tested, 78% active; AID 624504; in the data active = inhibition above about 22%;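 also: 0% = DMSO vehicle and 100% = positive control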
MPTP swell DR = MPTP inhibition, dose response swelling confirmation; AID 651561; 780 tested, 58% active; isolated mitochondria swelling, absorbance; shares compounds with MPTP block; IC50, µM; in the data active = IC50 below about 20 µM
MPTP cs DR = MPTP inhibitor counter-screen activity, dose response; IC50, µM; isolated mitochondria counterscreen, fluorescence read-out; 780 tested, 49% active; shares compounds with MPTP block; in the data active = IC50 below about 80 µM
Numbers without * were called inactive. Sampled rows, rich in hits. Any-hit rate of the full collection: about 4.4%.

What do the screens show for `O=C(NC(NC(=S)Nc1cccc(Cl)c1)C(Cl)(Cl)Cl)OCc1ccccc1` (centres undefined)?
EBI2 block: 13; MPTP block: 91*; SENP1 FRET inh: 1; NR3A LBD binder: 29*; Rh123 counter: 76*

How did Cc1ccc(C)c(NC(=S)NCCSc2ccc(Cl)cc2)c1 do in these assays?
EBI2 block: 13; MPTP block: 76*; SENP1 FRET inh: -1; NR3A LBD binder: -5; Rh123 counter: 90*

What do the screens show for `O=C(c1ccccc1F)N1CCN(c2ccc([N+](=O)[O-])c(N3CCOCC3)c2)CC1`?
EBI2 block: -1; MPTP block: 0; SENP1 FRET inh: 1; NR3A LBD binder: 1

How did Cc1nc(NC(=O)/C=C/c2ccc(C(C)(C)C)cc2)sc1C(=O)N(C)C do in these assays?
EBI2 block: -15; MPTP block: 6; SENP1 FRET inh: -1; NR3A LBD binder: -5

Results for O=C(NNC(=O)c1ccccc1-c1ccccc1C(=O)O)c1ccccc1 ?
EBI2 block: 6; MPTP block: 0; SENP1 FRET inh: 1; NR3A LBD binder: 1

What do the screens show for `CN1CCN(C2CN(Cc3cn(Cc4ccc(Cl)cc4)nn3)S(=O)(=O)C2)CC1` (centres undefined)?
EBI2 block: -4; MPTP block: -2; SENP1 FRET inh: 1

How did N#Cc1c(Cl)nsc1NC(=O)c1ccccc1 do in these assays?
EBI2 block: -9; MPTP block: 78*; SENP1 FRET inh: -16; NR3A LBD binder: 11*; Rh123 counter: 89*

Results for O=C(Nc1ccc(Cl)c(Cl)c1)Oc1ccc(NC(=O)c2ccco2)cc1 ?
EBI2 block: 0; MPTP block: 102*; SENP1 FRET inh: 0; NR3A LBD binder: 27*; Rh123 counter: 77*

How did CC1CCc2c(sc(NC(=O)CSc3nc4c(c(C(F)(F)F)n3)CCc3ccccc3-4)c2C(N)=O)C1 (centres undefined) do in these assays?
EBI2 block: -6; MPTP block: 0; SENP1 FRET inh: 1; NR3A LBD binder: -2

Results for CCc1ccc(NC(=O)Nc2cccc(OC)c2)cc1 ?
EBI2 block: 18; MPTP block: 63*; SENP1 FRET inh: 1; NR3A LBD binder: 4; Rh123 counter: 77*

What do the screens show for `O=C(O)c1ccc(S(=O)(=O)NC2CCCCCC2)cc1`?
EBI2 block: -8; MPTP block: 0; SENP1 FRET inh: 2; NR3A LBD binder: 3

How did COc1ccccc1C(CNC(=O)c1ccc(NS(=O)(=O)c2ccc3c(c2)OCCO3)cc1)N(C)C (centres undefined) do in these assays?
EBI2 block: 0; MPTP block: 0; SENP1 FRET inh: 2; NR3A LBD binder: 2

Results for O=C(NCc1ccc2c(c1)OCO2)c1ccc(Cl)c(S(=O)(=O)N2CCOCC2)c1 ?
EBI2 block: -6; MPTP block: -3; SENP1 FRET inh: 2; NR3A LBD binder: 0

Results for Cc1cccc2sc(N(CCCN(C)C)C(=O)c3ccc(C(=O)c4ccccc4)cc3)nc12 ?
EBI2 block: 3; MPTP block: 84*; SENP1 FRET inh: 0; NR3A LBD binder: 1; Rh123 counter: -6; MPTP swell DR: 11*; MPTP cs DR: 64*

How did Cc1onc(-c2ccccc2)c1C(=O)OCC(=O)N1CCC(C)CC1 do in these assays?
EBI2 block: 4; MPTP block: 0; SENP1 FRET inh: 2; NR3A LBD binder: 0

Results for O=C(Nc1ccc(F)c(F)c1)c1cnc(-c2ccccc2)nc1-c1ccccc1 ?
EBI2 block: 17; MPTP block: 72*; SENP1 FRET inh: 2; NR3A LBD binder: 2; Rh123 counter: -1; MPTP swell DR: >100; MPTP cs DR: 7*

How did CC(C)CC(=O)Nc1ncc([N+](=O)[O-])s1 do in these assays?
EBI2 block: -8; MPTP block: 67*; SENP1 FRET inh: -7; NR3A LBD binder: 0; Rh123 counter: 56*

What do the screens show for `COCCN1CCCC(CNCc2cn(C)nc2-c2ccc(Oc3ccccc3)cc2)C1` (centres undefined)?
EBI2 block: -17; MPTP block: 91*; SENP1 FRET inh: 1; NR3A LBD binder: 0; Rh123 counter: -10; MPTP swell DR: 4.8*; MPTP cs DR: >80
